Hits are enriched below; roughly 2.4% of the tested compounds scored in any of these assays.
S100A4 inh HTS: inhibitors of S100A4-myosin IIA peptide binding, primary screen, biochemical, fluorescence polarization, TAMRA-MyoIIA peptide; inhibition, % at 10.7 µM; hit rate 0.14% among 360,000; AID 652163, 2013;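 active means mean inhibition of at least 70% across replicates, with every replicate also reaching that level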
Target sequence (P26447 whole entry, looked up): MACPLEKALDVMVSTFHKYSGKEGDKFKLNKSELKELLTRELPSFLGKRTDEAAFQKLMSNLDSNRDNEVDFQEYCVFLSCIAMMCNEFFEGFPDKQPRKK
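Material: human S100A4 monomer with TAMRA-labelled myosin IIA peptide; buffer or medium: HEPES pH 7.2 with CaCl2, KCl, NaCl, DTT, Triton; compound dosing: one concentration per compound; schedule: 5 min incubation before reading; benchmarks: neutral control DMSO, positive control TFP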
Casp6 inh: human caspase-6 inhibitors, primary screen, biochemical, VEID-R110 fluorescence, single point, set 2 | P55212 | purified caspase-6, Z-VEID-R110 cleavage fluorescence | inhibition, % at 12.5 µM | hit rate 0.53% among 350,000;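 active means mean inhibition across replicates at least about 35%, with every replicate also reaching that limit, limit read from the data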
Target sequence (P55212 24-179 limits assumed): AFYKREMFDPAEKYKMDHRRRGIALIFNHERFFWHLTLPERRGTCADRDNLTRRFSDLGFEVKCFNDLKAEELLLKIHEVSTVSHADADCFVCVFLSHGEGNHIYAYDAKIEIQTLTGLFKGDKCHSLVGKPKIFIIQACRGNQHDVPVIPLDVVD
Target sequence (P55212 194-293 limits assumed): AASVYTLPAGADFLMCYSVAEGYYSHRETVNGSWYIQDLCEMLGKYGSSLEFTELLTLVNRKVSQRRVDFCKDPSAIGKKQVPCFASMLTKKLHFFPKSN
ERAP1 inh: human ERAP1 aminopeptidase inhibitors, primary screen, biochemical, single point, plate reader; Endoplasmic reticulum aminopeptidase 1 (Homo sapiens), Q9NZ08; recombinant ERAP1, Leu-AMC fluorescence, 60 min; inhibition, % at 10.7 µM; hit rate 0.15% among 340,000; AID 652197, 2013;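 active means mean replicate inhibition of at least 30%, or all replicates individually reaching that 30% level; inactive means mean below 30% and not every replicate reaching it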
PGC1a acetyl inh: inhibitors of PGC1a acetylation signal, primary screen, cell-based, U2OS, AlphaScreen, inhibitor mode. hit rate 0.17% among 350,000. AlphaScreen anti-acetyl-lysine; with virally co-expressed GCN5 acetyltransferase. inhibition, % at 15.6 µM;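 active means every replicate shows inhibition of at least 40%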
ARNT-TACC3 inh: disruptors of ARNT/TACC3 protein interaction, primary screen, biochemical, AlphaScreen, single concentration. Transforming acidic coiled-coil-containing protein 3 (Homo sapiens), Q9Y6A5. inhibition, % at 9.99 µM. AlphaScreen His-ARNT PAS-B/GST-TACC3 binding, luminescence; TACC3 fragment carries E629A point mutation. hit rate 0.66% among 390,000;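 active means mean inhibition of replicates at least 50% and at least half of replicates each reaching 50%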
rRNA inh HTS: reduced GFP signal of wild-type E. coli, primary screen, bacterial rRNA inhibitor project, GFP/RFP fluorescence, OD600, single point. E. coli WT GFP vs humanized-ribosome RFP mutants, 24 h; active compounds read low; DMSO median 0, no signal -100. AID 720706, 2013. hit rate 1.6% among 350,000. GFP signal change (wild-type ribosome), % (no concentration beside the values);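 active means significant combined selectivity score with lowered wild-type GFP, culture density cut under 30%, mutant RFP and density less affected; inactive means any of these conditions unmet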
Of the large screens only hits and unclear results are named; the others gave an inactive call.

CO[C@@H]1CN(C)C(=O)c2ccc(NC(=O)C3CC3)cc2OC[C@H](C)N(C(=O)C2CCCCC2)C[C@H]1C	none
OC(c1ccc(Cl)cc1)c1nccc2ccccc12 (stereo unspecified)	rRNA inh HTS -21.9
COc1ccc(-c2nc(C#N)c(N3CCCCCC3)o2)cc1	none (no result: S100A4 inh HTS, Casp6 inh, ERAP1 inh, rRNA inh HTS)
COc1cccc(C(=O)N2CCN(Cc3ccc(OC)cc3OC)CC2)c1	Casp6 inh 41.5
Cn1c(SCC(=O)NC2CCCC2)nnc1-c1ccccn1	none (no result: PGC1a acetyl inh)
COc1ccc2cc(C(=O)N/N=C/c3sc4ccccc4c3O)ccc2c1	ARNT-TACC3 inh 64 (no result: PGC1a acetyl inh)
COC(=O)COc1ccc2c(c1)O/C(=C\c1cccc([N+](=O)[O-])c1)C2=O	none (no result: ARNT-TACC3 inh)
CCCC1c2ccsc2CCN1C(=S)NC (stereo unspecified)	rRNA inh HTS -36 (no result: PGC1a acetyl inh)
Cn1c(SCC(=O)N(Cc2ccccc2)C(C)(C)C)nc2ccccc21	rRNA inh HTS -31
Cc1ccc(-c2ccc3c(c2)O[C@H](CN(C)C(=O)CN(C)C)[C@@H](C)CN([C@H](C)CO)S3(=O)=O)cc1	none
O=C(NCCc1ccncc1)Nc1ccc(F)cc1	S100A4 inh HTS 103 (no result: ARNT-TACC3 inh)
O=C(NNc1nc2ccccc2s1)c1ccccc1F	rRNA inh HTS -41.3
C[C@@H]1CN([C@@H](C)CO)C(=O)c2cc(C#CCc3ccccc3)cnc2O[C@@H]1CN(C)CC1CC1	S100A4 inh HTS 121 (no result: ARNT-TACC3 inh)
COc1ccc(OCC(=O)Nc2ccc(C(=O)Nc3ccccc3C(=O)O)cc2)cc1	none
C[C@@H]1CCCCO[C@@H](CN(C)Cc2ccc(C(F)(F)F)cc2)[C@H](C)CN([C@@H](C)CO)C(=O)c2cc(NC(=O)CCC(F)(F)F)ccc2O1	none
CC(=O)Nc1ccc(C(=O)c2ccccc2)cc1	none (no result: S100A4 inh HTS, Casp6 inh, ERAP1 inh, rRNA inh HTS)
Cc1c(OCC(=O)NCCCN2CCCC2=O)ccc2c3c(c(=O)oc12)CCC3	S100A4 inh HTS active
Cc1cc(NS(=O)(=O)c2ccc(NC(=O)COc3c(C)cc(Br)cc3C)cc2)no1	PGC1a acetyl inh 84.6
C[C@H](CO)N1C[C@H](C)[C@@H](CN(C)Cc2ccc3c(c2)OCO3)Oc2ccc(NC(=O)Nc3ccccc3)cc2C1=O	none
COC(=O)C[C@H]1CC[C@@H](NC(=O)c2ccccc2)[C@H](CO)O1	none
COc1ccc(S(=O)(=O)N(C)C[C@H]2OCCCC[C@@H](C)Oc3ccc(NS(=O)(=O)c4c(C)noc4C)cc3C(=O)N([C@H](C)CO)C[C@H]2C)cc1	none
COc1ccc(/C=C/C(=O)Nc2ccc(-c3nnc4n3CCCCC4)cc2)c(OC)c1	rRNA inh HTS -20.2 (no result: PGC1a acetyl inh)
CO[C@H]1CC[C@@H]2CCOc3ccc(C#N)cc3C(=O)N(C)CCCC(=O)N(C)C[C@H]1O2	none (no result: S100A4 inh HTS, Casp6 inh, ERAP1 inh, PGC1a acetyl inh, ARNT-TACC3 inh)
COc1ccccc1N1CCN(c2ccc([N+](=O)[O-])cn2)CC1	rRNA inh HTS -20.9 (no result: ARNT-TACC3 inh)
CCOc1ccc(/C(O)=C2/C(=O)C(=O)N(c3ncccn3)C2c2ccc(Cl)cc2)cc1 (stereo unspecified)	rRNA inh HTS -31.6 (no result: ARNT-TACC3 inh)
O=Cc1[nH]c2ccccc2c1N(C(=O)CCl)c1ccc([N+](=O)[O-])cc1	rRNA inh HTS -55.5
Cc1noc(C)c1COc1cccc(C(=O)Nc2ccc3c(c2)OCO3)c1	none (no result: ERAP1 inh, PGC1a acetyl inh)
O=C1ON=C(c2ccccc2)/C1=C\c1ccco1	Casp6 inh 35.9
Oc1ccc(Cl)c2cccnc12	none

High-throughput results: PubChem, Broad Institute
